Converted amounts (≈) assume the structure as drawn. The source made the active and inactive calls. The rule behind the calls is not given here.
Assays:
Leishmania infantum [1] = test: Antileishmanial activity against Leishmania infantum promastigotes; type: functional, organism-based
Trypanosoma cruzi [2] = test: Antitrypanosomal activity against of Trypanosoma cruzi epimastigotes; type: functional, organism-based
Leishmania infantum [3] = test: Antileishmanial activity against Leishmania infantum promastigotes in presence of FA; type: functional, organism-based
Trypanosoma cruzi [4] = test: Antitrypanosomal activity against of Trypanosoma cruzi epimastigotes in presence of FA; type: functional, organism-based
Leishmania infantum [5] = test: Antileishmanial activity against Leishmania infantum promastigotes assessed as increase in IC50 in presence of FA; type: functional
Trypanosoma cruzi [6] = test: Antitrypanosomal activity against of Trypanosoma cruzi epimastigotes assessed as increase in IC50 in presence of FA; type: functional
Leishmania infantum [7] = test: Induction of NO production in Leishmania infantum promastigotes by Griess method; type: functional, organism-based
Procedure, shortened: (§1)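 NO production in parasite cultures was measured at three test concentrations, either 25, 50 and 100 μM or 1, 5 and 10 μM depending on the compound.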

Trypanosoma cruzi [8] = test: Induction of NO production in Trypanosoma cruzi epimastigotes by Griess method; type: functional, organism-based; procedure, shortened: as §1
Leishmania infantum [9] = test: Induction of NO production in Leishmania infantum promastigotes at highest concentration by Griess method; type: functional; procedure, shortened: as §1
Trypanosoma cruzi [10] = test: Induction of NO production in Trypanosoma cruzi epimastigotes at highest concentration by Griess method; type: functional; procedure, shortened: as §1
Leishmania infantum [11] = test: Induction of ROS production in Leishmania infantum promastigotes by DCFH-DA staining based flow cytometry analysis; type: functional, organism-based
Procedure, shortened: (§2)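 Oxidative stress in parasite cultures was read fluorometrically with the 2,7-dichlorodihydrofluorescein diacetate (DCFH-DA) probe against a negative-control culture, and was also run with metal cations present.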

Trypanosoma cruzi [12] = test: Induction of ROS production in Trypanosoma cruzi epimastigotes by DCFH-DA staining based flow cytometry analysis; type: functional, organism-based; procedure, shortened: as §2
[13] = Solubility of the compound by UV-Vis spectroscopy; type: physicochemical
Procedure, shortened: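 Solubility in μM was determined by UV-Vis spectroscopy.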

[14] = Cytotoxicity against mouse J774.1 cells; type: toxicity, cell-based
Procedure, shortened: (§3)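 Cytotoxicity (CC50) was measured on murine J774.1A macrophages. Selectivity index is CC50 divided by parasite IC50 (promastigote, epimastigote or axenic amastigote). Values are the mean of three independent experiments.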

[15] = Selectivity index, ratio of CC50 for mouse J774.1 cells to IC50 for Leishmania infantum promastigotes; type: toxicity; details: read-out: Ratio CC50/IC50; procedure, shortened: as §3
Leishmania infantum [16] = test: Antileishmanial activity against Leishmania infantum axenic amastigotes; type: functional, organism-based
[17] = Selectivity index, ratio of CC50 for mouse J774.1 cells to IC50 for Leishmania infantum amastigotes; type: toxicity; details: read-out: Ratio CC50/IC50; procedure, shortened: as §3
[18] = Selectivity index, ratio of CC50 for mouse J774.1 cells to IC50 for Trypanosoma cruzi epimastigotes; type: toxicity; details: read-out: Ratio CC50/IC50; procedure, shortened: as §3
[19] = Mutagenicity in Salmonella typhimurium TA98 assessed as number of revertant colonies at 20 uM by Ames test (reference value: 4); type: toxicity; details: salmonella enterica subsp. enterica […]
Procedure, shortened: (§4)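 Ames reverse-mutation assay in Salmonella typhimurium TA 98. Revertant colonies were counted at five escalating dose levels alongside a zero-dose (spontaneous revertant) negative control and a 4-nitro-o-phenylenediamine positive control. A compound was called mutagenic when revertants exceeded twice the negative control at two consecutive dose levels.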

Leishmania infantum [20] = test: Antileishmanial activity against Leishmania infantum promastigotes assessed as decrease in IC50 in presence of copper(II); type: functional, organism-based
Procedure, shortened: (§5)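 Parasite proliferation was run in the presence of copper(II), iron(III) or zinc(II) salts, each at 1 μM.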

Leishmania infantum [21] = test: Antileishmanial activity against Leishmania infantum promastigotes assessed as decrease in IC50 in presence of iron(III); type: functional, organism-based; procedure, shortened: as §5
Leishmania infantum [22] = test: Antileishmanial activity against Leishmania infantum promastigotes assessed as decrease in IC50 in presence of zinc(II); type: functional, organism-based; procedure, shortened: as §5
Trypanosoma cruzi [23] = test: […] activity against Trypanosoma cruzi epimastigotes assessed as change in parasites in presence of copper(II); type: functional, organism-based; procedure, shortened: as §5
Trypanosoma cruzi [24] = test: […] activity against Trypanosoma cruzi epimastigotes assessed as change in parasites in presence of iron(III); type: functional, organism-based; procedure, shortened: as §5
Trypanosoma cruzi [25] = test: […] activity against Trypanosoma cruzi epimastigotes assessed as change in parasites in presence of zinc(II); type: functional, organism-based; procedure, shortened: as §5
Leishmania infantum [26] = test: Induction of ROS production in Leishmania infantum promastigotes in presence of Zn2+; type: functional, organism-based; procedure, shortened: as §2
Leishmania infantum [27] = test: Induction of ROS production in Leishmania infantum promastigotes in presence of Cu2+; type: functional, organism-based; procedure, shortened: as §2
Leishmania infantum [28] = test: Induction of ROS production in Leishmania infantum promastigotes in presence of Fe3+; type: functional, organism-based; procedure, shortened: as §2
Trypanosoma cruzi [29] = test: Induction of ROS production in Trypanosoma cruzi epimastigotes in presence of Zn2+; type: functional, organism-based; procedure, shortened: as §2
Trypanosoma cruzi [30] = test: Induction of ROS production in Trypanosoma cruzi epimastigotes in presence of Cu2+; type: functional, organism-based; procedure, shortened: as §2
Trypanosoma cruzi [31] = test: Induction of ROS production in Trypanosoma cruzi epimastigotes in presence of Fe3+; type: functional, organism-based; procedure, shortened: as §2
[32] = Mutagenicity in Salmonella typhimurium TA98 assessed as number of revertant colonies at 90 uM by Ames test (reference value: 4); type: toxicity; details: salmonella enterica subsp. enterica […]; procedure, shortened: as §4
[33] = Mutagenicity in Salmonella typhimurium TA98 assessed as number of revertant colonies at 270 uM by Ames test (reference value: 4); type: toxicity; details: salmonella enterica subsp. enterica […]; procedure, shortened: as §4
[34] = Mutagenicity in Salmonella typhimurium TA98 assessed as number of revertant colonies at 830 uM by Ames test (reference value: 4); type: toxicity; details: salmonella enterica subsp. enterica […]; procedure, shortened: as §4
[35] = Mutagenicity in Salmonella typhimurium TA98 assessed as number of revertant colonies at 2500 uM by Ames test (reference value: 4); type: toxicity; details: salmonella enterica subsp. enterica […]; procedure, shortened: as §4
[36] = Mutagenicity in Salmonella typhimurium TA98 assessed as number of revertant colonies at 7500 uM by Ames test (reference value: 4); type: toxicity; details: salmonella enterica subsp. enterica […]; procedure, shortened: as §4

NNc1nc(-c2ccc(Cl)cc2)nc2ccccc12
IC50 (Leishmania infantum [1]): 1.56 µM | IC50 (Trypanosoma cruzi [2]): 11.5 µM | IC50 (Leishmania infantum [3]): 2.05 µM | IC50 (Trypanosoma cruzi [4]): 19.1 µM | Activity (Leishmania infantum [5]): 31% | Activity (Trypanosoma cruzi [6]): 42% | Activity (Leishmania infantum [7]): Dose-Dependent Effect | Activity (Trypanosoma cruzi [8]): Dose-Dependent Effect | Activity (Leishmania infantum [9]): >4 µM | Activity (Trypanosoma cruzi [10]): >2 µM | Activity (Leishmania infantum [11]): inactive | Activity (Trypanosoma cruzi [12]): inactive

NNc1nc(-c2ccc(F)cc2)nc2ccccc12
IC50 (Leishmania infantum [1]): 5.01 µM | IC50 (Trypanosoma cruzi [2]): 17.9 µM

O=[N+]([O-])c1ccc(/C=N/N=c2\[nH]c(-c3cccc(Br)c3)nc3ccccc23)o1
IC50 (Leishmania infantum [1]): > 25 µM | IC50 (Trypanosoma cruzi [2]): > 25 µM | solubility [13]: 5.67 µM (≈ 2.48 µg/mL)

O=[N+]([O-])c1ccc(/C=N/N=c2\[nH]c(-c3ccc(Cl)cc3)nc3ccccc23)o1
IC50 (Leishmania infantum [1]): > 25 µM | IC50 (Trypanosoma cruzi [2]): > 25 µM | solubility [13]: 3.21 µM (≈ 1.26 µg/mL)

O=c1[nH]c(-c2ccc(Br)cc2)nc2ccccc12
IC50 (Leishmania infantum [1]): 6.89 µM | IC50 (Trypanosoma cruzi [2]): 19.8 µM

NNc1nc(-c2ccc(Br)cc2)nc2ccccc12
IC50 (Leishmania infantum [1]): 2.13 µM | IC50 (Trypanosoma cruzi [2]): 14.3 µM | IC50 (Leishmania infantum [3]): 2.83 µM | IC50 (Trypanosoma cruzi [4]): 25.2 µM | Activity (Leishmania infantum [5]): 33% | Activity (Trypanosoma cruzi [6]): 48%

O=c1[nH]c(-c2cccc(Br)c2)nc2ccccc12
IC50 (Leishmania infantum [1]): > 25 µM | IC50 (Trypanosoma cruzi [2]): > 25 µM

CCCCCCCCCCCCCCCCOP(=O)([O-])OCC[N+](C)(C)C [MILTEFOSINE]
IC50 (Leishmania infantum [1]): 10.1 µM | CC50 [14]: 89.2 µM | selectivity ratio [15]: 8.9 | IC50 (Leishmania infantum [16]): 8.69 µM | selectivity ratio [17]: 10.1

Cc1ccc(-c2nc3ccccc3c(=O)[nH]2)cc1
IC50 (Leishmania infantum [1]): 5.23 µM | IC50 (Trypanosoma cruzi [2]): > 25 µM

Fc1ccc(-c2nc3ccccc3/c(=N/N=C/c3ccco3)[nH]2)cc1
IC50 (Leishmania infantum [1]): 9.07 µM | IC50 (Trypanosoma cruzi [2]): 9.07 µM | solubility [13]: 7.87 µM (≈ 2.62 µg/mL) | CC50 [14]: 119 µM | selectivity ratio [15]: 13.1 | selectivity ratio [18]: 5.7 | IC50 (Leishmania infantum [16]): 11.1 µM | selectivity ratio [17]: 10.7 | IC50 (Trypanosoma cruzi [4]): 33.1 µM | Activity (Leishmania infantum [5]): 41% | Activity (Trypanosoma cruzi [6]): 37% | Activity (Leishmania infantum [7]): inactive | Activity (Trypanosoma cruzi [8]): inactive | Activity (Leishmania infantum [11]): inactive | Activity (Trypanosoma cruzi [12]): inactive

Nc1ccc([N+](=O)[O-])cc1N
Activity [19]: 365

O=[N+]([O-])c1ccc(/C=N/N=c2\[nH]c(-c3cccc(Cl)c3)nc3ccccc23)o1
IC50 (Leishmania infantum [1]): 0.77 µM | IC50 (Trypanosoma cruzi [2]): 0.77 µM | solubility [13]: 7.11 µM (≈ 2.8 µg/mL) | CC50 [14]: 41.6 µM | selectivity ratio [15]: 54 | selectivity ratio [18]: 60.2 | IC50 (Leishmania infantum [16]): 0.89 µM | selectivity ratio [17]: 46.7 | Activity (Leishmania infantum [7]): Dose-Dependent Effect | Activity (Trypanosoma cruzi [8]): Dose-Dependent Effect | Activity (Leishmania infantum [9]): 2 µM | Activity (Trypanosoma cruzi [10]): 1 µM | Activity (Leishmania infantum [11]): Active | Activity (Trypanosoma cruzi [12]): Active | Activity (Leishmania infantum [20]): Active | Activity (Leishmania infantum [21]): Active | Activity (Leishmania infantum [22]): Active | Activity (Trypanosoma cruzi [23]): inactive | Activity (Trypanosoma cruzi [24]): inactive | Activity (Trypanosoma cruzi [25]): inactive | Activity (Leishmania infantum [26]): Active | Activity (Leishmania infantum [27]): Active | Activity (Leishmania infantum [28]): Active | Activity (Trypanosoma cruzi [29]): Active | Activity (Trypanosoma cruzi [30]): Active | Activity (Trypanosoma cruzi [31]): Active | Activity [32]: 3 | Activity [33]: 10 | Activity [34]: 9.5 | Activity [35]: 10.5 | Activity [36]: 9.5
